ChEMBL document CHEMBL3102734, “Inhibition of LOX by flavonoids: a structure-activity relationship study” (Eur J Med Chem, 2014)
Active and inactive are the calls of the source. The calls are words filed in the database; no cut-off is given here.

Tests used:
[1] = biological target: T1, Polyunsaturated fatty acid 5-lipoxygenase (Homo sapiens) (UniProt P09917); assay: Inhibition of 5-LOX-mediated LTB4 production in human neutrophils using arachidonic acid as substrate at 40 uM preincubated for 10 mins followed by substrate addition measured after 8 mins by enzyme immunoassay relative to control
T1 sequence (whole entry): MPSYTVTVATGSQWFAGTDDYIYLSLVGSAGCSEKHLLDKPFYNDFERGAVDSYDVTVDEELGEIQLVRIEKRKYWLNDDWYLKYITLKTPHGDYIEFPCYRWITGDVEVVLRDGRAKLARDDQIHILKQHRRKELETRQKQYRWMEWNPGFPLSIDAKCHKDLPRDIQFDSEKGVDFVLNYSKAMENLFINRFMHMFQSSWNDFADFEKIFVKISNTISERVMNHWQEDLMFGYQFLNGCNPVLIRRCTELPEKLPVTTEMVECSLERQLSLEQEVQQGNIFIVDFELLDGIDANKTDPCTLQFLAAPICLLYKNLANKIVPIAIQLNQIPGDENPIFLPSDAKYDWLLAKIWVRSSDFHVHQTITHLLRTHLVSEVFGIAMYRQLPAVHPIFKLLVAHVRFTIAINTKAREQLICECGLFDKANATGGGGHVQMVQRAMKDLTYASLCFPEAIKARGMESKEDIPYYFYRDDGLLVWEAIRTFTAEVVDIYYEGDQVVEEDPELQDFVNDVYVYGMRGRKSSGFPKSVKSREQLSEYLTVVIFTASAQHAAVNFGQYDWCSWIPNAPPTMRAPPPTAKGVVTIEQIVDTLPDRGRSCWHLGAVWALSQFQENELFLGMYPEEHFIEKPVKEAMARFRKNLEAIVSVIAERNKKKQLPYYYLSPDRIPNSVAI
Summary of the method: (§1)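 Isolated human neutrophils held in HBSS on ice; viability checked by trypan blue. Cells at 3.5×10^6 cells/mL equilibrated 10 min at 37 °C. Flavonoids (0.15–40 μM) pre-incubated 10 min, then A23187 (5 μM) plus arachidonic acid (10 μg/mL) added for 8 min. Stopped with cold methanol and centrifuged 13,000 g, 1 min, 4 °C. LTB4 measured by EIA and expressed as % inhibition of control. NDGA (1 μM) positive control. At least three experiments.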

[2] = biological target: T2, Seed linoleate 13S-lipoxygenase-1 (Glycine max) (UniProt P08170); assay: Binding affinity to soybean LOX-1 at 1248 uM by STD-[1H] NMR spectroscopic analysis
T2 sequence (whole entry): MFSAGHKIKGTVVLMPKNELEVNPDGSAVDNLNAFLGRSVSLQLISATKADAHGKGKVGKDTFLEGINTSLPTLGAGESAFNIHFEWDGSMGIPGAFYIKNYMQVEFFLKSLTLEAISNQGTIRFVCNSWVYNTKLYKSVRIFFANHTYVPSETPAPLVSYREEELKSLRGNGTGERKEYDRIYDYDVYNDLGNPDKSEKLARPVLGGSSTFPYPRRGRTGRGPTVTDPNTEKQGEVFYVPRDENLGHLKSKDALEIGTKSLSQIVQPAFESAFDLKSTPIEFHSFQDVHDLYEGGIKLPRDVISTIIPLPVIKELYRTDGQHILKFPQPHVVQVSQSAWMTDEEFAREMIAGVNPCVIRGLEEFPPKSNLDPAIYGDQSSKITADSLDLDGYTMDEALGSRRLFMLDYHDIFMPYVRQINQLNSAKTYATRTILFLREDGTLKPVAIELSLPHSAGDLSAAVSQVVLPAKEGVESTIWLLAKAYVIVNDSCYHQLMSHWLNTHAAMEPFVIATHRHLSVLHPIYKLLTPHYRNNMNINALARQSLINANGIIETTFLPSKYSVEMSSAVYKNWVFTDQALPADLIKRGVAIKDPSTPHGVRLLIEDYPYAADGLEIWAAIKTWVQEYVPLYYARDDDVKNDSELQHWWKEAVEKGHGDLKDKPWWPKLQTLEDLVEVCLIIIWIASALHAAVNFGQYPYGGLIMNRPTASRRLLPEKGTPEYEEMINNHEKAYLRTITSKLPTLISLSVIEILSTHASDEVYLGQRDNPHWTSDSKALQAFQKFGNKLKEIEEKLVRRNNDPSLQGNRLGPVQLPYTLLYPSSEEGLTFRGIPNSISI
Summary of the method: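 STD-1H NMR at 37 °C, 600 MHz, cryoprobe. Lyophilized soybean LOX-1 in Tris buffer (20 mM Tris, 7 mM (NH4)2SO4, 3.5 mM MgCl2, 0.3 mM DTT in D2O, pH 9.0). Ligand added from a 16.6 mM DMSO-d6 stock. Final concentrations: LOX 4 μM, ligand 1248 μM, ratio 300:1. On-resonance saturation at 1.0 ppm; off-resonance reference at 20000 Hz.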

[3] = biological target: T3, Seed linoleate 13S-lipoxygenase-1 (Glycine max, UniProt P08170); assay: Mixed noncompetitive type inhibition of soybean LOX-1 using linoleic acid as substrate preincubated for 5 mins followed by substrate addition by Lineweaver-Burk plot analysis
T3 sequence (P08170 whole entry): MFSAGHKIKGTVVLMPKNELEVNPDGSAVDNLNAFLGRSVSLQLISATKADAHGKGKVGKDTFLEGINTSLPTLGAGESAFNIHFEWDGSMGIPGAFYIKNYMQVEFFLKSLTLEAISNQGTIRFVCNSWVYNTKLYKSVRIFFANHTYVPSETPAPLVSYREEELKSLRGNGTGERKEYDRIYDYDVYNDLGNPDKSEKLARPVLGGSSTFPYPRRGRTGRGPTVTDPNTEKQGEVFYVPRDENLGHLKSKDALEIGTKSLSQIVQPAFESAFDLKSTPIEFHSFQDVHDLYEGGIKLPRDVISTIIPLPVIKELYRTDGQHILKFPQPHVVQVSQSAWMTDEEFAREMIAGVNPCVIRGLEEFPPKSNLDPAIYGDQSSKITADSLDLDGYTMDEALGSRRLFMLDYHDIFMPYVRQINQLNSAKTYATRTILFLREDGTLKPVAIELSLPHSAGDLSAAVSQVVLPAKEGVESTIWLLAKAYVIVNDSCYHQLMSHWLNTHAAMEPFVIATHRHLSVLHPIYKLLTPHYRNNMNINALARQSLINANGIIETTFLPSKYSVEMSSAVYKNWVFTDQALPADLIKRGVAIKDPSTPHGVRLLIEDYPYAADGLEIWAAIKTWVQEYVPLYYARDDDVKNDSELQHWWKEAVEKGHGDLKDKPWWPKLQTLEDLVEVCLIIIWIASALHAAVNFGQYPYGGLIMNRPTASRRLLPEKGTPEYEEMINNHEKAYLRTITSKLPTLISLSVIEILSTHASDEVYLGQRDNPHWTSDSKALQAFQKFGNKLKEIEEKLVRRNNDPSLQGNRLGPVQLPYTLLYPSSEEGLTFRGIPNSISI
Summary of the method: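 Soybean LOX-1 (supplied lyophilized) kinetic assay. Enzyme pre-incubated with inhibitor 5 min, then linoleic acid added. Conversion to the cis,trans-hydroperoxide followed at 234 nm at 30 °C with continuous soft shaking. Readings every 30 s for 10 min; rate taken as the 0–3 min slope. Three inhibitor concentrations tested against three substrate concentrations. Inhibition type assigned by nonlinear Michaelis–Menten fitting and Lineweaver–Burk plots. At least four experiments, each in triplicate.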

[4] = biological target: T1, Polyunsaturated fatty acid 5-lipoxygenase (Homo sapiens); assay: Inhibition of 5-LOX-mediated LTB4 production in human neutrophils using arachidonic acid as substrate at 0.15 to 40 uM preincubated for 10 mins followed by substrate addition measured after 8 mins by enzyme immunoassay relative to control; summary of the method: as §1

SMILES	inhibition [1]	Activity [2]	Ki [3] [µM]	inhibition [4]
O=c1cc(-c2ccc(O)cc2)oc2cccc(O)c12	29.8%	Active	103	–
O=c1cc(-c2cccc(O)c2)oc2cccc(O)c12	< 50%	–	–	–
O=c1cc(-c2cccc(O)c2)oc2ccccc12	< 50%	–	–	–
O=C1CC(c2ccc(O)cc2)Oc2cc(O)cc(O)c21 (racemic)	< 50%	–	–	–

Other lines, results leading:

inhibition [1]	Activity [2]	Ki [3] [µM]	inhibition [4]	SMILES
–	–	–	inactive	COc1ccc(-c2cc(=O)c3c(O)cc(O)cc3o2)cc1O
Active	Active	–	–	COc1ccc(-c2cc(=O)c3c(O)cc(O)cc3o2)cc1
